Measurements reported in ChEMBL document CHEMBL5357066, “Development of Novel Membrane Disrupting Lipoguanidine Compounds Sensitizing Gram-Negative Bacteria to Antibiotics” (ACS Med Chem Lett, 2024).
In brackets after ≈: the same amount, converted by molar mass.

Tests used:
[1] = tested on: Enterococcus faecalis; test: Antibacterial activity against vancomycin sensitive Enterococcus faecalis NCTC 775 assessed as bacterial growth inhibition incubated for overnight by microbroth dilution method
[2] = tested on: Escherichia coli; test: Synergistic antibacterial activity against Escherichia coli NCTC 12923 assessed as fold change in rifampicin MIC at <=0.25 times MIC incubated for overnight by microbroth dilution checkerboard assay relative to rifampicin alone; type: functional
Outline: (§1)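 Checkerboard microdilution under MIC conditions (TSB, overnight, 37 °C). Two-fold series of each agent were combined on one plate before bacteria were added, and single-agent MICs were measured on the same plate. FIC = sum of combination MIC/alone MIC for each agent, taken from the most synergistic well. Three independent repeats, mean ± SD. ≤0.5 was taken as strong synergy and 0.5–<1 as weak.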

[3] = tested on: Pseudomonas aeruginosa; test: Synergistic antibacterial activity against Pseudomonas aeruginosa PAO1 assessed as fold change in rifampicin MIC at <=0.25 times MIC incubated for overnight by microbroth dilution checkerboard assay relative to rifampicin alone; type: functional
Outline: (§2)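 Checkerboard microdilution in Tryptic Soy Broth, run like the MIC assay. Overnight TSB cultures were back-diluted to OD 0.01 and added 1:1 to the combined two-fold series of both agents, then incubated overnight at 37 °C. Growth/no-growth was called at <0.1 OD600. MICs alone were read on the same plates. FIC index came from the most synergistic well; three independent repeats, mean ± SD.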

[4] = tested on: Acinetobacter baumannii; test: Synergistic antibacterial activity against Acinetobacter baumannii ATCC 17978 assessed as fold change in rifampicin MIC at <=0.25 times MIC incubated for overnight by microbroth dilution checkerboard assay relative to rifampicin alone; type: functional
Outline: as §1

[5] = tested on: Pseudomonas aeruginosa; test: Antibacterial activity against Pseudomonas aeruginosa PAO1 assessed as bacterial growth inhibition incubated for overnight by microbroth dilution method; type: functional
Outline: (§3)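 Broth microdilution in Tryptic Soy Broth. DMSO stocks were diluted in TSB as 2-fold series. Overnight TSB cultures were back-diluted to OD 0.01 and mixed 1:1 with compound. Incubation was overnight at 37 °C. MIC was the lowest concentration without visible growth (<0.1 OD600). DMSO vehicle was checked at equivalent concentrations.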

[6] = tested on: Klebsiella pneumoniae; test: Synergistic antibacterial activity against […] Klebsiella pneumoniae M6 assessed as rifampicin MIC at <=0.25 times MIC incubated for overnight by microbroth dilution checkerboard assay; type: functional
Outline: (§4)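 Checkerboard run under the MIC conditions (TSB, overnight, 37 °C). Antibiotic and lipoguanidine 2-fold series were combined on one plate before bacteria were added. Growth/no-growth was scored as for the MIC (<0.1 OD600). Single-agent MICs were measured on the same plates. Three independent repeats were done.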

[7] = tested on: Klebsiella pneumoniae; test: Synergistic antibacterial activity against Klebsiella pneumoniae NCTC 13368 assessed as fold change in rifampicin MIC at <=0.25 times MIC incubated for overnight by microbroth dilution checkerboard assay relative to rifampicin alone; type: functional
Outline: as §4

[8] = tested on: Acinetobacter baumannii; test: Antibacterial activity against Acinetobacter baumannii AYE assessed as bacterial growth inhibition incubated for overnight by microbroth dilution method; type: functional
Outline: as §3

[9] = tested on: Pseudomonas aeruginosa; test: Synergistic antibacterial activity against Pseudomonas aeruginosa NCTC 13437 assessed as rifampicin MIC at <=0.25 times MIC incubated for overnight by microbroth dilution checkerboard assay; type: functional
Outline: as §2

[10] = tested on: Klebsiella pneumoniae; test: Antibacterial activity against ESBL Klebsiella pneumoniae NCTC 13368 assessed as bacterial growth inhibition incubated for overnight by microbroth dilution method
[11] = tested on: Staphylococcus aureus; test: Antibacterial activity against methicillin resistant Staphylococcus aureus USA 300 assessed as bacterial growth inhibition incubated for overnight by microbroth dilution method; type: functional
Outline: (§5)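 Microbroth dilution in Tryptic Soy Broth. DMSO stocks were diluted in TSB as 2-fold series. Overnight TSB cultures were back-diluted to OD 0.01 and mixed 1:1 with compound. Incubation was overnight at 37 °C. MIC is the lowest concentration with no visible growth (<0.1 OD600). DMSO at equivalent concentrations was checked.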

[12] = tested on: Enterococcus faecium; test: Antibacterial activity against vancomycin resistant Enterococcus faecium NCTC 12204 assessed as bacterial growth inhibition incubated for overnight by microbroth dilution method; type: functional
Outline: as §5

[13] = tested on: Escherichia coli; test: Synergistic antibacterial activity against Escherichia coli NCTC 12923 assessed as rifampicin MIC at <=0.25 times MIC incubated for overnight by microbroth dilution checkerboard assay; type: functional
Outline: as §1

[14] = tested on: Staphylococcus aureus; test: Antibacterial activity against methicillin resistant Staphylococcus aureus NCTC 13616 assessed as bacterial growth inhibition incubated for overnight by microbroth dilution method; type: functional
Outline: as §5

[15] = tested on: Staphylococcus aureus; test: Antibacterial activity against methicillin sensitive Staphylococcus aureus 1199B assessed as bacterial growth inhibition incubated for overnight by microbroth dilution method; type: functional
Outline: as §5

[16] = tested on: Acinetobacter baumannii; test: Synergistic antibacterial activity against Acinetobacter baumannii AYE assessed as fold change in rifampicin MIC at <=0.25 times MIC incubated for overnight by microbroth dilution checkerboard assay relative to rifampicin alone; type: functional
Outline: as §1

[17] = tested on: Klebsiella pneumoniae; test: Synergistic antibacterial activity against Klebsiella pneumoniae NCTC 13368 assessed as rifampicin MIC at <=0.25 times MIC incubated for overnight by microbroth dilution checkerboard assay; type: functional
Outline: as §1

[18] = tested on: Acinetobacter baumannii; test: Antibacterial activity against Acinetobacter baumannii ATCC 17978 assessed as bacterial growth inhibition incubated for overnight by microbroth dilution method; type: functional
Outline: as §3

[19] = tested on: Enterococcus faecalis; test: Antibacterial activity against vancomycin resistant Enterococcus faecalis NCTC 12201 assessed as bacterial growth inhibition incubated for overnight by microbroth dilution method; type: functional
Outline: as §5

[20] = tested on: Pseudomonas aeruginosa; test: Synergistic antibacterial activity against Pseudomonas aeruginosa PAO1 assessed as rifampicin MIC at <=0.25 times MIC incubated for overnight by microbroth dilution checkerboard assay; type: functional
Outline: as §2

[21] = tested on: Pseudomonas aeruginosa; test: Antibacterial activity against Pseudomonas aeruginosa NCTC 13437 assessed as bacterial growth inhibition incubated for overnight by microbroth dilution method; type: functional
Outline: as §3

[22] = tested on: Klebsiella pneumoniae; test: Antibacterial activity against Klebsiella pneumoniae M6 assessed as bacterial growth inhibition incubated for overnight by microbroth dilution method
[23] = tested on: Pseudomonas aeruginosa; test: Synergistic antibacterial activity against Pseudomonas aeruginosa NCTC 13437 assessed as fold change in rifampicin MIC at <=0.25 times MIC incubated for overnight by microbroth dilution checkerboard assay relative to rifampicin alone; type: functional
Outline: as §2

[24] = tested on: Escherichia coli; test: Antibacterial activity against Escherichia coli NCTC 12923 assessed as bacterial growth inhibition incubated for overnight by microbroth dilution method; type: functional
Outline: as §3

[25] = tested on: Staphylococcus aureus; test: Antibacterial activity against methicillin sensitive Staphylococcus aureus ATCC 9144 assessed as bacterial growth inhibition incubated for overnight by microbroth dilution method; type: functional
Outline: as §5

[26] = tested on: Acinetobacter baumannii; test: Synergistic antibacterial activity against Acinetobacter baumannii AYE assessed as rifampicin MIC at <=0.25 times MIC incubated for overnight by microbroth dilution checkerboard assay; type: functional
Outline: as §1

[27] = tested on: Escherichia coli; test: Synergistic antibacterial activity against Escherichia coli NCTC 12923 assessed as fold change in novobiocin MIC at <=0.25 times MIC incubated for overnight by microbroth dilution checkerboard assay relative to novobiocin alone; type: functional
Outline: as §1

[28] = tested on: Acinetobacter baumannii; test: Synergistic antibacterial activity against Acinetobacter baumannii ATCC 17978 assessed as rifampicin MIC at <=0.25 times MIC incubated for overnight by microbroth dilution checkerboard assay; type: functional
Outline: as §1

CCCCC/C=C\C/C=C\CCCCCCCCNC(=N)NCCCCN
MIC [1]: 32 µg/mL (≈ 84.5 µM)
fold change (FC) [2]: 0
fold change (FC) [3]: 0
fold change (FC) [4]: >=4
MIC [5]: 16 µg/mL (≈ 42.3 µM)
MIC [6]: 4 µg/mL
fold change (FC) [7]: 0
MIC [8]: 8 µg/mL (≈ 21.1 µM)
MIC [9]: 16 µg/mL
MIC [10]: 16 µg/mL (≈ 42.3 µM)
MIC [11]: 8 µg/mL (≈ 21.1 µM)
MIC [12]: 16 µg/mL (≈ 42.3 µM)
MIC [13]: 8 µg/mL
MIC [14]: 16 µg/mL (≈ 42.3 µM)
MIC [15]: 16 µg/mL (≈ 42.3 µM)
fold change (FC) [16]: >=4
MIC [17]: 16 µg/mL
MIC [18]: 8 µg/mL (≈ 21.1 µM)
MIC [19]: 16 µg/mL (≈ 42.3 µM)
MIC [20]: 16 µg/mL
MIC [21]: > 64 µg/mL
MIC [22]: 8 µg/mL (≈ 21.1 µM)
fold change (FC) [23]: 0
MIC [24]: 4 µg/mL (≈ 10.6 µM)
MIC [25]: 8 µg/mL (≈ 21.1 µM)
MIC [26]: 0.25 µg/mL
fold change (FC) [27]: 0
MIC [28]: 0.5 µg/mL

CCCCCCCC/C=C\CCCCCCCCNC(=N)NCCCCN
MIC [1]: 4 µg/mL (≈ 10.5 µM)
fold change (FC) [2]: 0
fold change (FC) [3]: 0
fold change (FC) [4]: >=4
MIC [5]: 128 µg/mL (≈ 336 µM)
MIC [6]: 16 µg/mL
fold change (FC) [7]: >=4
MIC [8]: 16 µg/mL (≈ 42 µM)
MIC [9]: 16 µg/mL
MIC [10]: 128 µg/mL (≈ 336 µM)
MIC [11]: 2 µg/mL (≈ 5.25 µM)
MIC [12]: 4 µg/mL (≈ 10.5 µM)
MIC [13]: 8 µg/mL
MIC [14]: 4 µg/mL (≈ 10.5 µM)
MIC [15]: 4 µg/mL (≈ 10.5 µM)
fold change (FC) [16]: >=4
MIC [17]: ≤ 0.125 µg/mL
MIC [18]: 8 µg/mL (≈ 21 µM)
MIC [19]: 4 µg/mL (≈ 10.5 µM)
MIC [20]: 16 µg/mL
MIC [21]: > 128 µg/mL
MIC [22]: 8 µg/mL (≈ 21 µM)
fold change (FC) [23]: 0
MIC [24]: 8 µg/mL (≈ 21 µM)
MIC [25]: 4 µg/mL (≈ 10.5 µM)
MIC [26]: ≤ 0.125 µg/mL
fold change (FC) [27]: 0
MIC [28]: ≤ 0.125 µg/mL

CCCCCCCCCCCCNC(=N)NCCCCN
MIC [1]: 8 µg/mL (≈ 26.8 µM)
fold change (FC) [2]: >=4
fold change (FC) [3]: >=4
fold change (FC) [4]: >=4
MIC [5]: > 128 µg/mL
MIC [6]: ≤ 0.125 µg/mL
fold change (FC) [7]: >=4
MIC [8]: > 128 µg/mL
MIC [9]: ≤ 0.125 µg/mL
MIC [10]: > 128 µg/mL
MIC [11]: 4 µg/mL (≈ 13.4 µM)
MIC [12]: 16 µg/mL (≈ 53.6 µM)
MIC [13]: ≤ 0.125 µg/mL
MIC [14]: 4 µg/mL (≈ 13.4 µM)
MIC [15]: 4 µg/mL (≈ 13.4 µM)
fold change (FC) [16]: >=4
MIC [17]: 0.25 µg/mL
MIC [18]: 128 µg/mL (≈ 429 µM)
MIC [19]: 16 µg/mL (≈ 53.6 µM)
MIC [20]: ≤ 0.125 µg/mL
MIC [21]: 64 µg/mL (≈ 214 µM)
MIC [22]: > 128 µg/mL
fold change (FC) [23]: >=4
MIC [24]: 16 µg/mL (≈ 53.6 µM)
MIC [25]: 2 µg/mL (≈ 6.7 µM)
MIC [26]: ≤ 0.125 µg/mL
MIC [28]: ≤ 0.125 µg/mL
